Test results taken from ChEMBL document CHEMBL4602735, “Discovery of (1H-Pyrazolo[3,4-c]pyridin-5-yl)sulfonamide Analogues as Hepatitis B Virus Capsid Assembly Modulators by Conformation Constraint” (J Med Chem, 2020).
In brackets after ≈: the same amount, converted by molar mass. Activity calls are given as the source filed them. The rule behind the calls is not given here.

Assays:
[1] = Intrinsic clearance in human liver microsomes; assay type: ADME, Microsome; conditions: read-out: CLH
Hepatitis B virus [2] = assay: Antiviral activity against HBV infected in human HepAD38 cells assessed as reduction in viral DNA levels incubated for 6 days by PCR analysis; assay type: functional, organism-based; conditions: HePAD38, 144 h
[3] = Cytotoxicity in human HepAD38 cells assessed as induction of cell killing; assay type: cell-based
[4] = Intrinsic clearance in mouse liver microsomes; assay type: ADME, Microsome; conditions: read-out: CLH
[5] = Solubility in pH 6.8 phosphate buffer at 1 mg at 25 degC by HPLC analysis; assay type: physicochemical
Summary of the method: (§1)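 Solubility determined in water or 0.067 M phosphate buffer at pH 5.8, 6.8 and 7.4. Values are reported in mg/mL; ND means below the detection limit.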

[6] = Solubility in water at 1 mg at 25 degC by HPLC analysis; assay type: physicochemical; summary of the method: as §1
[7] = Solubility in pH 5.8 phosphate buffer at 1 mg at 25 degC by HPLC analysis; assay type: physicochemical; summary of the method: as §1
Hepatitis B virus [8] = assay: Antiviral activity against multidrug-resistant HBV infected in human HepG2.1403F cells assessed as reduction in viral replication incubated for 6 days by PCR analysis; assay type: functional, organism-based; conditions: 144 h
Summary of the method: (§2)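 Wild-type HBV replication measured in HepAD38 and HepG2.2.15 cells, lamivudine/entecavir-resistant HBV in HepG2.A64 cells (rtL180M+rtT184L+rtM204V) and multidrug-resistant HBV in HepG2.1403F cells (rtL180M+rtM204V+rtS202G+rtN236T). Read-out is reduction of HBV DNA. EC50 is reported as mean ± SD.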

[9] = Cytotoxicity in human HepG2 cells assessed as induction of cell killing; assay type: cell-based
Hepatitis B virus [10] = assay: Antiviral activity against HBV infected in human HepG2.A64 cells containing reverse transcriptase L180M/T184L/M204V mutant assessed as reduction in viral replication incubated for 6 days by PCR analysis; assay type: functional, organism-based; conditions: HepG2.A64, 144 h; summary of the method: as §2
[11] = Solubility in pH 7.4 phosphate buffer at 1 mg at 25 degC by HPLC analysis; assay type: physicochemical; summary of the method: as §1
[12] = Stability in pH 7.4 buffer assessed as compound remaining level at 37 degC by HPLC analysis; assay type: physicochemical
Summary of the method: (§3)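 Prodrug incubated in buffer (0.1 M HCl, pH 5.8, 6.8 or 7.4) at 37 °C; percent of compound remaining determined by HPLC; remaining percentage reported after 3 h, stability meaning no hydrolysis after 2 h.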

[13] = Stability in pH 6.8 buffer assessed as compound remaining level at 37 degC by HPLC analysis; assay type: physicochemical; summary of the method: as §3
[14] = Half life in mouse plasma by HPLC analysis; assay type: ADME, cell-free
Summary of the method: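 Prodrug incubated in plasma at 37 °C, with percent remaining determined by HPLC to derive half-life.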

[15] = Stability in pH 5.8 buffer assessed as compound remaining level at 37 degC by HPLC analysis; assay type: physicochemical; summary of the method: as §3
[16] = Selectivity index, ratio of CC50 for cytotoxicity in human HepAD38 cells assessed as induction of cell killing to EC50 for antiviral activity against HBV infected in human HepAD38 cells assessed as reduction in viral DNA levels incubated for 6 days by PCR analysis; assay type: toxicity, cell-based; conditions: read-out: Ratio CC50/EC50
Hepatitis B virus [17] = assay: Inhibition of HBsAg secretion in HBV infected human HepAD38 cells at 2 uM for 4 days by ELISA; assay type: functional, organism-based
Summary of the method: (§4)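 HepAD38 or HepG2.2.15 cells were treated at 2 µM for 4 days, with medium replaced every 2 days. Intracellular and extracellular DNA and RNA were quantified by qPCR or qRT-PCR, and HBeAg and HBsAg by ELISA. Results were compared with DMSO vehicle as mean ± SD, using a two-tailed t-test.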

Hepatitis B virus [18] = assay: Antiviral activity against HBV infected in human HepAD38 cells assessed as inhibition of intracellular viral DNA accumulation at 2 uM for 4 days by qPCR or qRT-PCR relative to control; assay type: functional, organism-based; summary of the method: as §4
Hepatitis B virus [19] = assay: Inhibition of HBsAg secretion in HBV infected human HepG2.2.15 cells at 2 uM for 4 days by ELISA; assay type: functional, organism-based; conditions: HepG2 2.2.15; summary of the method: as §4
Hepatitis B virus [20] = assay: Antiviral activity against HBV infected in human HepG2.2.15 cells assessed as inhibition of intracellular viral DNA accumulation at 2 uM for 4 days by qPCR or qRT-PCR relative to control; assay type: functional, organism-based; conditions: HepG2 2.2.15; summary of the method: as §4
Hepatitis B virus [21] = assay: Antiviral activity against HBV infected in human HepG2.2.15 cells assessed as reduction in viral DNA levels incubated for 6 days by PCR analysis; assay type: functional, organism-based; conditions: HepG2 2.2.15, 144 h
Hepatitis B virus [22] = assay: Antiviral activity against HBV infected in human HepAD38 cells assessed as inhibition of intracellular viral RNA accumulation at 2 uM for 4 days by qPCR or qRT-PCR relative to control; assay type: functional, organism-based; summary of the method: as §4
Hepatitis B virus [23] = assay: Antiviral activity against HBV infected in human HepG2.2.15 cells assessed as inhibition of intracellular viral RNA accumulation at 2 uM for 4 days by qPCR or qRT-PCR relative to control; assay type: functional, organism-based; conditions: HepG2 2.2.15; summary of the method: as §4
[24] = phosphate buffer, read-out: solubility

SMILES | EC50 (Hepatitis B virus [2]) [nM] | CC50 [3] [nM] | selectivity ratio at 144 h [16] | further results
Cc1cc(Nc2nn(C3CC3)c3cnc(S(=O)(=O)N4CCOCC4)cc23)ccc1F | 42 | > 100000 | – | microsomal CLint [1]: 38 µL/min/mg; microsomal CLint [4]: 53.5 µL/min/mg
Cc1cc(Nc2nn(C3CC3)c3cnc(S(=O)(=O)N4CCC(OC(=O)CN(C)C)CC4)cc23)ccc1F.O=C(O)/C=C\C(=O)O | – | – | – | solubility ([5]; BLD = below limit of detection): Bld; solubility [6]: 4200 µg/mL; solubility [7]: 7930 µg/mL
C[C@H](Cn1cnc2c(N)ncnc21)OCP(=O)(O)O [TENOFOVIR ANHYDROUS] | 10 | – | – | EC50 (Hepatitis B virus [8]): 2520 nM; CC50 [9]: 15000 nM; EC50 (Hepatitis B virus [10]): 840 nM
Cc1cc(Nc2nn(C3CC3)c3cnc(S(=O)(=O)N4CCC(OC(=O)CN(C)C)CC4)cc23)ccc1F.Cl | – | – | – | solubility [5, 24]: 40 µg/mL; solubility [6]: 6900 µg/mL; solubility [11]: 16 µg/mL; solubility [7]: 6750 µg/mL
Cc1cc(Nc2nn(C3CC3)c3cnc(S(=O)(=O)N4CCC(OC(=O)[C@@H](N)C(C)C)CC4)cc23)ccc1F.O=C(O)C(F)(F)F | – | – | – | Stability [12]: Stable; Stability [13]: Unstable; half-life [14]: 18 h
CC(=O)O.Cc1cc(Nc2nn(C3CC3)c3cnc(S(=O)(=O)N4CCC(OC(=O)CN(C)C)CC4)cc23)ccc1F | – | – | – | solubility ([5]; BLD = below limit of detection): Bld; solubility [6]: 1110 µg/mL
Cc1cc(Nc2nn(C3CC3)c3cnc(S(=O)(=O)N4CCC(OC(=O)CN)CC4)cc23)ccc1F.O=C(O)C(F)(F)F | – | – | – | Stability [12]: 74.2%; Stability [15]: 88.3%; Stability [13]: 67.6%; half-life [14]: 1.29 h
CS(=O)(=O)O.CS(=O)(=O)O.Cc1cc(Nc2nn(C3CC3)c3cnc(S(=O)(=O)N4CCC(OC(=O)CN(C)C)CC4)cc23)ccc1F | – | – | – | solubility [5, 24]: 7690 µg/mL; solubility [6]: 7900 µg/mL; solubility [11]: 230 µg/mL; solubility [7]: 7080 µg/mL
Cc1cc(Nc2nn(C3CC3)c3cnc(S(=O)(=O)N4CCC(OC(=O)CN(C)C)CC4)cc23)ccc1F | – | – | – | solubility [6]: 710 µg/mL (≈ 1340 µM)
C=C1[C@H](CO)[C@@H](O)C[C@@H]1n1cnc2c(=O)[nH]c(N)nc21 | 11 | – | – | EC50 (Hepatitis B virus [8]): > 10000 nM; CC50 [9]: 42100 nM; EC50 (Hepatitis B virus [10]): > 10000 nM
O=S(=O)(c1ccc2[nH]nc(Nc3ccc(F)c(Cl)c3)c2c1)N1CCC(O)CC1 | 1280 | 24000 | 18.8 | –
Cc1cc(Nc2nn(CC(F)(F)F)c3ccc(S(=O)(=O)N4CCOCC4)cc23)ccc1F | 240 | > 100000 | > 417 | –
O=S(=O)(c1cc2c(Nc3ccc(F)c(C(F)F)c3)nn(C3CC3)c2cn1)N1CCC(O)CC1 | 71 | > 100000 | > 1410 | EC50 (Hepatitis B virus [8]): 13 nM; CC50 [9]: > 100000 nM; EC50 (Hepatitis B virus [10]): 2.2 nM; inhibition (Hepatitis B virus [17]): inactive; inhibition (Hepatitis B virus [18]): Active; inhibition (Hepatitis B virus [19]): inactive; inhibition (Hepatitis B virus [20]): Active; EC50 (Hepatitis B virus [21]): 42 nM; microsomal CLint [4]: 6.9 µL/min/mg; inhibition (Hepatitis B virus [22]): Active; inhibition (Hepatitis B virus [23]): Active
O=S(=O)(c1ccc2c(c1)c(Nc1ccc(F)cc1)nn2C1CC1)N1CCC(O)C1 (stereo not drawn) | 2100 | 60000 | 28 | –
O=S(=O)(c1ccc2c(c1)c(Nc1ccc(F)cc1)nn2C1CC1)N1CCC(O)CC1 | 220 | > 100000 | > 455 | –
O=S(=O)(c1ccc2c(c1)c(Nc1ccc(F)cc1)nn2C1CC1)N1CCOCC1 | 430 | > 100000 | > 232 | –
O=S(=O)(c1ccc2c(c1)c(Nc1ccc(F)c(C3CC3)c1)nn2C1CC1)N1CCC(O)CC1 | 680 | 5860 | 8.6 | –
O=S(=O)(c1ccc2c(c1)c(Nc1ccc(F)c(F)c1)nn2C1CC1)N1CCC(O)CC1 | 120 | 75000 | 625 | –
O=S(=O)(c1ccc2c(c1)c(Nc1ccc(Cl)cc1)nn2C1CC1)N1CCC(O)CC1 | 3140 | 6900 | 2.2 | –
O=S(=O)(c1ccc2c(c1)c(Nc1ccc(F)cc1)nn2C1CCC1)N1CCC(O)CC1 | 8000 | 10800 | 1.3 | –
O=S(=O)(c1ccc2c(c1)c(NC1CCCCC1)nn2C1CC1)N1CCC(O)CC1 | > 10000 | 100000 | < 10 | –
Cc1cc(F)ccc1Nc1nn(C2CC2)c2ccc(S(=O)(=O)N3CCC(O)CC3)cc12 | 1150 | > 100000 | > 87 | –
Cc1cc(Nc2nn(C3CC3)c3ccc(S(=O)(=O)N4CCOCC4)cc23)ccc1F | 57 | > 100000 | – | microsomal CLint [1]: 41 µL/min/mg; microsomal CLint [4]: 26.9 µL/min/mg
Cc1cc(Nc2nn(CC(F)F)c3ccc(S(=O)(=O)N4CCOCC4)cc23)ccc1F | 230 | > 100000 | > 435 | –
O=S(=O)(c1ccc2c(c1)c(Nc1ccc(F)cc1)nn2C1CC1)N1CCC2(CC1)OCCO2 | 250 | > 100000 | > 400 | –
O=S(=O)(c1ccc2c(c1)c(Nc1ccccc1)nn2C1CC1)N1CCC(O)CC1 | 740 | 32200 | 44 | –
